ChEMBL document CHEMBL4052614, “Novel 3',5'-diprenylated chalcones inhibited the proliferation of cancer cells in vitro by inducing cell apoptosis and arresting cell cycle phase” (Eur J Med Chem, 2017)
Active and inactive are the calls of the source. The rule behind the calls is not given here.

Experiments:
HEL [1] = experiment: Growth inhibition of HEL cells at 5 umol/L after 48 hrs by MTT assay relative to control; format: functional; conditions: Homo sapiens; for inhibition of growth at 5 µM: read-out: GI
Procedure, shortened: (§1)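 Cells kept in DMEM/10% FBS at 37 °C, 5% CO2, seeded at 4×10^3–8×10^3 cells/well, 24 h attachment, then 48 h with compound at 5 µmol/L. MTT (5 mg/mL solution) added for 4 h at 37 °C, formazan taken up in DMSO, A490 read. Percent inhibition as mean ± SD of three independent experiments. Doxorubicin as positive control.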

MDA-MB-231 = experiment: Growth inhibition of human MDA-MB-231 cells at 5 umol/L after 48 hrs by MTT assay relative to control; format: functional; conditions: for inhibition of growth at 5 µM: MDA-MB-231, 48 h, read-out: GI; procedure, shortened: as §1
K562 [2] = experiment: Growth inhibition of human K562 cells at 5 umol/L after 48 hrs by MTT assay relative to control; format: functional; conditions: for inhibition of growth at 5 µM: K562, 48 h, read-out: GI; procedure, shortened: as §1
PC-3 [3] = experiment: Growth inhibition of human PC3 cells at 5 umol/L after 48 hrs by MTT assay relative to control; format: functional; conditions: for inhibition of growth at 5 µM: PC-3, 48 h, read-out: GI; procedure, shortened: as §1
K562 [4] = experiment: Cytotoxicity against human K562 cells after 48 hrs by MTT assay; format: functional, cell-based; conditions: K562, 48 h
Procedure, shortened: (§2)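 Cells kept in DMEM/10% FBS at 37 °C, 5% CO2, seeded at 4×10^3–8×10^3 cells/well and left 24 h to adhere. Exposed 48 h to a range of concentrations. MTT (5 mg/mL solution) added for 4 h at 37 °C, formazan dissolved in DMSO, absorbance read at 490 nm. IC50 derived from concentration–inhibition relation. Doxorubicin as positive control.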

HEL [5] = experiment: Cytotoxicity against HEL cells after 48 hrs by MTT assay; format: functional, cell-based; conditions: Homo sapiens; procedure, shortened: as §2
PC-3 [6] = experiment: Cytotoxicity against human PC3 cells after 48 hrs by MTT assay; format: functional, cell-based; conditions: PC-3, 48 h; procedure, shortened: as §2
HEL [7] = experiment: Induction of morphological changes in HEL cells assessed as reduction in cell number at 5 umol/L after 48 hrs by inverted fluorescence microscopic analysis; format: functional, cell-based; conditions: Homo sapiens
Procedure, shortened: (§3)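 Cells cultured in DMEM/10% FBS at 37 °C, 5% CO2. Exposed 48 h to 5 µmol/L compound alongside DMSO controls. Morphology (cell number, rounding, spacing, apoptotic bodies, spindle shape) observed under an inverted microscope with CCD camera.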

HEL [8] = experiment: Induction of apoptosis in HEL cells assessed as early apoptotic cells at 10 umol/L after 48 hrs by annexin V-FITC/propidium iodide staining based flow cytometry (reference value: 4.2%); format: functional, Homo sapiens
HEL [9] = experiment: Induction of apoptosis in HEL cells assessed as necrotic cells at 10 umol/L after 48 hrs by annexin V-FITC/propidium iodide staining based flow cytometry (reference value: 0.3%); format: functional, Homo sapiens
HEL [10] = experiment: Induction of apoptosis in HEL cells assessed as viable cells at 10 umol/L after 48 hrs by annexin V-FITC/propidium iodide staining based flow cytometry (reference value: 94%); format: functional; conditions: Homo sapiens, read-out: Activity
HEL [11] = experiment: Induction of apoptosis in HEL cells assessed as late apoptotic cells at 10 umol/L after 48 hrs by annexin V-FITC/propidium iodide staining based flow cytometry (reference value: 1.6%); format: functional, Homo sapiens
HEL [12] = experiment: Cell cycle arrest in HEL cells assessed as decrease in G2 phase accumulation at 5 umol/L after 48 hrs by propidium iodide staining based flow cytometric method; format: functional; conditions: Homo sapiens
Procedure, shortened: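 Cells grown in DMEM with 10% FBS and penicillin/streptomycin at 37 °C, 5% CO2, and passaged at least 3 times after thawing. Treated 48 h at 5 µmol/L, DMSO-treated controls. Harvested by trypsin, PBS-washed, fixed in ice-cold ethanol, blocked 1 h at 4 °C in 5% BSA/PBS, RNase 1 µg/mL 30 min at 37 °C, PI 20 µg/mL final. Phase percentages read from PI histograms. Mean ± SD, three independent experiments.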

HEL [13] = experiment: Induction of apoptosis in HEL cells assessed as late apoptotic cells at 5 umol/L after 48 hrs by annexin V-FITC/propidium iodide staining based flow cytometry (reference value: 1.6 to 3.3%); format: functional, Homo sapiens
HEL [14] = experiment: Induction of apoptosis in HEL cells assessed as necrotic cells at 5 umol/L after 48 hrs by annexin V-FITC/propidium iodide staining based flow cytometry (reference value: 0.3 to 1%); format: functional, Homo sapiens
HEL [15] = experiment: Induction of apoptosis in HEL cells assessed as viable cells at 5 umol/L after 48 hrs by annexin V-FITC/propidium iodide staining based flow cytometry (reference value: 93.1 to 94%); format: functional; conditions: Homo sapiens, read-out: Activity
HEL [16] = experiment: Induction of morphological changes in HEL cells assessed as formation of apoptotic bodies at 5 umol/L after 48 hrs by inverted fluorescence microscopic analysis; format: functional, cell-based; conditions: Homo sapiens; procedure, shortened: as §3
HEL [17] = experiment: Induction of apoptosis in HEL cells assessed as early apoptotic cells at 5 umol/L after 48 hrs by annexin V-FITC/propidium iodide staining based flow cytometry (reference value: 2.6 to 4.2%); format: functional, Homo sapiens

Structure (SMILES) | inhibition of growth at 5 µM (HEL [1]) [%] | inhibition of growth at 5 µM (MDA-MB-231) [%] | inhibition of growth at 5 µM (K562 [2]) [%] | inhibition of growth at 5 µM (PC-3 [3]) [%] | growth inhibition (GI) (HEL [1]) | growth inhibition (GI) (K562 [2]) | also measured
CCOc1cc(/C=C/C(=O)c2cc(CC=C(C)C)c(OC)c(CC=C(C)C)c2O)ccc1O | 12.7 | 33.5 | 10.2 | 25.6 | – | – | –
COc1cccc2c1C(=O)c1c(O)c3c(c(O)c1C2=O)C[C@@](O)(C(=O)CO)C[C@@H]3O[C@H]1C[C@H](N)[C@H](O)[C@H](C)O1 [DOXORUBICIN] | 89.2 | 87.1 | 90.6 | 89.7 | – | – | IC50 (K562 [4]): 2410 nM; IC50 (HEL [5]): 2130 nM; IC50 (PC-3 [6]): 2630 nM
CCOc1cc(/C=C/C(=O)c2cc(CC=C(C)C)c(OC)c(CC=C(C)C)c2O)ccc1OC(=O)c1ccc(Cl)s1 | – | – | – | 34.3 | inactive | inactive | growth inhibition (GI) (MDA-MB-231): inactive
COc1cc(/C=C/C(=O)c2cc(CC=C(C)C)c(OC)c(CC=C(C)C)c2O)ccc1OC(=O)c1ccc(C)s1 | – | 19.6 | 6.3 | 19.2 | inactive | – | –
COc1c(CC=C(C)C)cc(C(=O)/C=C/c2ccc(N(C)C)cc2)c(O)c1CC=C(C)C | – | 21.5 | – | 11.6 | inactive | inactive | –
COCOc1ccc(/C=C/C(=O)c2cc(CC=C(C)C)c(OC)c(CC=C(C)C)c2O)cc1OC | – | 14 | 3.9 | 17.3 | inactive | – | –
C=CCOc1ccc(/C=C/C(=O)c2cc(CC=C(C)C)c(OC)c(CC=C(C)C)c2O)cc1OCC | – | 27.7 | – | 13.4 | inactive | inactive | –
COc1cc(/C=C/C(=O)c2cc(CC=C(C)C)c(OC)c(CC=C(C)C)c2O)ccc1O | 22.2 | 19.3 | – | 26 | – | inactive | –
CCOc1cc(/C=C/C(=O)c2cc(CC=C(C)C)c(OC)c(CC=C(C)C)c2O)ccc1OC(=O)/C=C/c1ccncc1 | – | – | – | 13.5 | inactive | inactive | growth inhibition (GI) (MDA-MB-231): inactive
COc1ccc(/C=C/C(=O)c2cc(CC=C(C)C)c(OC)c(CC=C(C)C)c2O)cc1Cl | 11.7 | 26.5 | 31.9 | 31.8 | – | – | –
COc1cc(/C=C/C(=O)c2cc(CC=C(C)C)c(OC)c(CC=C(C)C)c2O)cc(OC)c1OC | 23.6 | 26.2 | – | 15 | – | inactive | –
COc1ccc(/C=C/C(=O)c2cc(CC=C(C)C)c(OC)c(CC=C(C)C)c2O)cc1F | 12.3 | 12.1 | 19.3 | – | – | – | growth inhibition (GI) (PC-3 [3]): inactive
COc1cc(/C=C/C(=O)c2cc(CC=C(C)C)c(OC)c(CC=C(C)C)c2O)ccc1OC(=O)c1ccc(N(C)C)cc1 | – | 38.5 | 8.1 | 36.5 | inactive | – | –
COc1c(CC=C(C)C)cc(C(=O)/C=C/c2cccn2C)c(O)c1CC=C(C)C | – | 33.8 | 9.9 | 11.7 | inactive | – | –
CCOc1cc(/C=C/C(=O)c2cc(CC=C(C)C)c(OC)c(CC=C(C)C)c2O)ccc1OC(=O)c1cccs1 | 4 | 7.4 | – | 21.4 | – | inactive | –
COc1cc(/C=C/C(=O)c2cc(CC=C(C)C)c(OC)c(CC=C(C)C)c2O)ccc1OC(=O)c1cccnc1 | 5.7 | – | – | 23 | – | inactive | growth inhibition (GI) (MDA-MB-231): inactive
CCOc1cc(/C=C/C(=O)c2cc(CC=C(C)C)c(OC)c(CC=C(C)C)c2O)ccc1OCOC | 6.3 | 29.9 | – | 13.1 | – | inactive | –
COc1cc(/C=C/C(=O)c2cc(CC=C(C)C)c(OC)c(CC=C(C)C)c2O)ccc1OC(=O)Cc1cc2ccccc2[nH]1 | – | 28.3 | – | 29.9 | inactive | inactive | –
COc1ccc(/C=C/C(=O)c2cc(CC=C(C)C)c(OC)c(CC=C(C)C)c2O)cc1Br | – | 30.2 | 18.9 | 20.9 | inactive | – | –
COc1ccc(/C=C/C(=O)c2cc(CC=C(C)C)c(OC)c(CC=C(C)C)c2O)cc1OC | – | 19 | 7.5 | 10.6 | inactive | – | –
CCOc1cc(/C=C/C(=O)c2cc(CC=C(C)C)c(OC)c(CC=C(C)C)c2O)ccc1OC(=O)c1ccco1 | – | – | – | 12.7 | inactive | inactive | growth inhibition (GI) (MDA-MB-231): inactive
COc1ccc(/C=C/C(=O)c2cc(CC=C(C)C)c(OC)c(CC=C(C)C)c2O)cc1 | 29.5 | 14.5 | 32 | 24.6 | – | – | –
COc1ccc(/C=C/C(=O)c2cc(CC=C(C)C)c(OC)c(CC=C(C)C)c2O)cc1[N+](=O)[O-] | 85.4 | 23.4 | 23 | 21.2 | – | – | Activity (HEL [7]): Active; Activity (HEL [8]): 11.6%; Activity (HEL [9]): 10.1%; viability at 10 µM (HEL [10]): 30.6%; Activity (HEL [11]): 47.6%; Activity (HEL [12]): Active; Activity (HEL [13]): 3.9%; Activity (HEL [14]): 0.8%; Activity (HEL [5]): Dose-dependent effect; IC50 (HEL [5]): 4350 nM; viability at 5 µM (HEL [15]): 90%; Activity (HEL [16]): inactive; Activity (HEL [17]): 5.3%
